The list is not random: actives were taken first. Their share in the collection is about 12%.
Dynein transport – blocks dynein driven cargo transport along microtubules. 3617.4 mouse cells, GR-EGFP nuclear translocation imaging; test concentration mostly 20 µM; stimulated with dexamethasone, 1 µM; active compounds read low. z-score, hits read low. 220,000 compounds, 0.47% hits;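 active means plate z-score of nuclear minus cytoplasmic receptor signal below a set negative limit, without overly bright fluorescence or cell loss, cut at about -3.5 in these data, passing the limit was not always enough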;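 further: z-score of nuclear minus cytoplasmic ring GR-EGFP intensity difference per well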
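Buffer or medium – tet-free medium with charcoal-stripped serum · Signal – automated 10x imaging of fixed Hoechst-stained cells · Also added – dexamethasone agonist, 1.0 µM final, for 30 min · Incubation – induction 48 h, compound 1 h, agonist 30 min · Read-out – GR-EGFP nuclear translocation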
b-catenin transl – beta-catenin nuclear translocation modulation | 190,000 compounds, 0.3% hits | AID 1665 | nuclear translocation activity, % at 5 µM | HeLa beta-catenin nuclear translocation, immunofluorescence imaging;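 active means nuclear translocation activity above 50% at 5 µM, with a well cell count of 50 or more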;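 further: per-cell ratio of nuclear to cytoplasmic median beta-catenin stain intensity; plate controls were DMSO negative control for no effect and GSK-3 inhibitor IX positive control for full effect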
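Signal – beta-catenin immunofluorescence imaging with DAPI · Test system – human HeLa cell line · Dosing – 5 µM primary single dose, 0.1% DMSO, 0.02–20 µM confirmation series · Measure – % activation, nuclear-to-cytoplasmic median beta-catenin signal ratio per cell · Incubation – 24 h compound exposure at 37°C, 5% CO2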
Autophagy HCS – alters autophagy in cells | MEF GFP-LC3 puncta imaging; test concentration mostly 10 µM | calls only at 10 µM (by protocol) | 190,000 compounds, 0.98% hits;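 active means percentage of spot-positive cells more than 3 SD above its plate mean, without a fluorescence outlier flag or 80% toxicity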;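 further: spot-positive cell cutoff set from DMSO-treated cells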
CHOP inh – CHOP inhibition in unfolded protein response. CHO-K1 CHOP-promoter luciferase, tunicamycin-induced, 15-18 h. inhibition, % at 10 µM. 220,000 compounds, 3.8% hits;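 active means compounds that reduced the stress-induced luciferase reporter signal by more than about 70% of percent inhibition, limit read from the data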;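 further: 0% = tunicamycin plus vehicle and 100% = wells without tunicamycin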
L major viab – inhibitors of Leishmania major promastigote growth | Leishmania major promastigotes, resazurin fluorescence viability | inhibition, % at 10 µM | 200,000 compounds, 9% hits | AID 1063; in the data active means inhibition above about 50%;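 further: promastigotes grown with compound for 44 hours at 28 °C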
MT stabilize HCS – microtubule stabilization, imaging screen | HeLa tubulin immunostaining HCS, 24 h; share of cells brighter than vehicle mean+2SD | % tubulin-high responders, % at 10 µM | 200,000 compounds, 0.83% hits;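 active means plate Z-score above 3 for both tubulin-high and condensed-nucleus cell shares, with cell loss under 80%, at 10 µM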;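 further: anti alpha tubulin signal scored within the nucleus-defined area of each cell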
Active calls of the source: *; i = inactive; . = not tested or not shown; + = active, no number.

SMILES	Dynein transport	b-catenin transl	Autophagy HCS	CHOP inh	L major viab	MT stabilize HCS
CC(=O)N1CC[n+]2c(-c3ccc(Cl)cc3)csc21	1.3	-1	+	2	-6	3
CN(O)/C=C1\C(=O)Nc2ccccc21	-0.58	-1	i	3	-10	2
S=C(NC1CCCCC1)N1CCN(c2ccccn2)CC1	0.49	2	i	11	3	3
CC(C)(C)C1CCC2(CC1)NC(=S)N(c1ccccc1)N2 (stereo unspecified)	-0.82	-2	i	-12	58*	3
O=C(CSC1=NNC(c2ccccn2)S1)Nc1ccc(C(F)(F)F)cc1 (stereo unspecified)	-0.3	-1	.	73*	.	.
Cc1ccc(C)c(NC(=O)CN(C)S(=O)(=O)c2cccc3cccnc23)c1	-0.36	1	.	-2	.	.
COc1ccc(N(CC(=O)N2CCN(Cc3ccc4c(c3)OCO4)CC2)S(=O)(=O)c2ccc(F)cc2)cc1	-0.93	2	.	12	.	.
Cc1cccc(NC(=O)CCN2CCN(C/C=C/c3ccccc3)CC2)c1	3	.	i	2	91*	3
COc1cc(NC(=S)NCCc2ccc(S(N)(=O)=O)cc2)c(OC)cc1Cl	1	5	i	-5	22	3
COc1cccc(-n2nc(C(=O)N3CC(C)CC(C)C3)c3ccccc3c2=O)c1 (stereo unspecified)	-2.9	.	i	25	4	3
COc1ccc(-n2c(=S)[nH]c3ccccc32)cc1	-0.56	-4	i	25	53*	4
COC(=O)c1ccc(-c2ccc(C(c3c(C)[nH][nH]c3=O)c3c(C)[nH][nH]c3=O)o2)cc1	2.2	4	i	-13	97*	4
O=C1CC(/C=C/c2ccccc2)=Nc2ccccc2N1	-1.2	1	i	-22	84*	3
CCOc1cc(/C=C/c2nc3cc(C)c(C)cc3s2)ccc1OCC(=O)N1CCOCC1	0.19	-1	i	3	86*	2
O=C(CCCN1CCOCC1)c1ccc2c(c1)OCCO2	0.62	3	i	12	90*	6
Cc1nc2c(N=Nc3ccccc3F)c(N)nn2c(N)c1C#N	0.65	0	i	2	14	7
CCOc1ccc(N2CC(C(=O)Nc3c(C)n(C)n(-c4ccccc4)c3=O)CC2=O)cc1 (stereo unspecified)	-0.58	-3	i	2	-5	2
CCc1ccc(OCC(=O)N/N=C\c2ccco2)c([N+](=O)[O-])c1	0.95	-1	i	19	-6	3
CCOC(=O)c1sc(NC(=O)C(OC(C)=O)c2ccccc2)nc1C (stereo unspecified)	-0.12	-1	i	47	44	5
CC(=O)Nc1ccc(S(=O)(=O)Nc2ccc(N3CCOCC3)cc2)cc1	0.3	-8	i	7	-1	4
COc1ccccc1CNCC(O)Cn1c2ccccc2c2ccccc21 (stereo unspecified)	2	1	i	51	100*	9
Cc1cc(C)cc(C(=O)O/N=C(\N)c2ccc(Br)cc2)c1	-0.84	2	i	72*	3	2
CCCCOc1ccc(CSCCNC(=S)Nc2ccccc2)cc1	-0.75	-3	i	28	25	3
CCNc1nc(NCC)nc(SCCOC(=O)Nc2ccccc2)n1	1.4	5	i	8	77*	3
CCCc1cc(C(=O)OC)c(NC(=O)OCC)s1	0.053	-1	i	74*	-1	4
SMILES	Dynein transport	b-catenin transl	Autophagy HCS	CHOP inh	L major viab	MT stabilize HCS
CC1CCC(NC(=O)COc2ccc(C(=O)c3ccccc3)cc2)CC1 (stereo unspecified)	1.7	.	i	10	7	3
O=C(CSc1nccn1-c1ncc(C(F)(F)F)cc1Cl)c1ccc(Cl)cc1	1.2	2	i	-18	2	2
COc1ccc(CN2CCNC(=O)C2CC(=O)NC2Cc3ccccc3C2)c(OC)c1 (stereo unspecified)	0.15	-1	i	1	-6	3
O=c1[nH]c(CSc2ncc(C(F)(F)F)cc2Cl)nc2ccccc12	0.85	-3	i	-4	-1	4
O=C1CC(C(F)(F)C(F)(F)C(F)(F)F)=Nc2ccccc2N1	0.46	7	i	10	-3	2
Cc1ccccc1C(=O)Nc1sc2c(c1C(=O)O)CCC2	-0.17	0	i	85*	-8	4
CC(CNCc1ccc2c(c1)OCO2)NCc1ccc2c(c1)OCO2 (stereo unspecified)	0.62	.	i	85*	93*	9
O=C(Cc1ccccc1)NC(Nc1ccccc1)C(Cl)(Cl)Cl (stereo unspecified)	2.6	1	i	1	19	2
FC(F)(F)c1cccc(NC(=S)NC2CCCC2)c1	-0.84	.	i	11	74*	3
Cc1ccc(/C(N)=N/OC(=O)c2ccc(Cl)cc2Cl)cc1	2.5	3	i	32	85*	3
Nc1ccc2nc(SCC(=O)Nc3ccc(N4CCOCC4)c(Cl)c3)sc2c1	-0.055	0	i	57	6	2
O=C(/C=C/c1ccc(-c2ccccc2[N+](=O)[O-])o1)c1ccco1	-3.3	2	i	-18	59*	6
NC(=O)NC(=O)COC(=O)c1ccc(Cl)c(S(=O)(=O)N(Cc2ccccc2)c2ccc(Cl)cc2)c1	-0.9	2	i	-37	1	8
O=[N+]([O-])c1cc(C(F)(F)F)cc([N+](=O)[O-])c1N1CCN(S(=O)(=O)c2ccccc2)CC1	-0.56	2	i	40	51*	4
CC(C)(O)C#Cc1ccc(CN2CCN(Cc3ccsc3)C(CCO)C2)s1 (stereo unspecified)	-0.43	1	i	3	-1	4
O=C(CN1C(=O)C2C3C=CC(C3)C2C1=O)N1CC(=O)N(CCc2ccccc2)C(=O)C1 (stereo unspecified)	-0.7	0	i	74*	-5	3
CCC(Sc1nc2ccccc2o1)C(=O)Nc1nnc(C)s1 (stereo unspecified)	1.8	-1	i	28	55*	4
CCOc1ccc(C(=O)NC(=S)N(Cc2ccccc2)Cc2ccccc2)cc1	1.4	0	i	0	57*	2
Cn1c(C(=O)OC(C(=O)NC2CCCC2)c2cccnc2)cc2sccc21 (stereo unspecified)	0.61	8	i	13	98*	2
Cc1cc(OCC(=O)NCCCN(C)C)cc(C)c1Br	0.89	-3	i	-15	100*	12
Cc1ccc(-c2nnn(CC(=O)Nc3nnc(C(C)C)s3)n2)cc1	0.66	0	i	25	-5	3
Cn1c(Cc2ccccc2)nnc1SCC(=O)c1ccc(Br)s1	-0.84	.	i	-9	12	2
COc1ccc2nc(N3CCOCC3)cc(C)c2c1	-0.31	-1	i	4	10	2
O=C(COC(=O)c1ccc2c(=O)n3c(nc2c1)CCC3)Nc1ccc(OC(F)F)cc1	-0.66	-4	i	6	-3	3
O=S(=O)(c1cccc(-c2n[nH]c(=S)n2C2CCCC2)c1)N1CCOCC1	0.034	0	i	-8	-3	2
CN(CCC#N)C(=S)Nc1ccc(Oc2ccccc2)cc1	-1	.	i	-7	14	3

Source: PubChem BioAssay (several laboratories)
